molecular target: T1, UniProt Q8VGC6; details: stereoisomer not certain
T1 sequence (whole entry): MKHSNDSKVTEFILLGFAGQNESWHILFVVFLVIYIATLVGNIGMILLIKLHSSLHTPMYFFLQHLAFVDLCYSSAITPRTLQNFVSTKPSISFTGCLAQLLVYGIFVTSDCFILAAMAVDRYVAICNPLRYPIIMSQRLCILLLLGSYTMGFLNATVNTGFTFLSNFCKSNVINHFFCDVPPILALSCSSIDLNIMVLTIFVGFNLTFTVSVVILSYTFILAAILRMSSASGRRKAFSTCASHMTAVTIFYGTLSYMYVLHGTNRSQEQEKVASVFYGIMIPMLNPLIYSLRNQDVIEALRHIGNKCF
Procedure, shortened: (§1)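 Assay methods differ from source to source, frequently being transient luciferase assays in mammalian cell lines. For each receptor–molecule pair, the label responsive (active) applies when the original authors judged the measured signal statistically different from baseline, and non-responsive (inactive) applies otherwise.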

Odorant receptor agonist call, inactive:
CCCO
CC1CC=CCCCCCCCCCC(=O)C1 (stereo unspecified)
COc1nccnc1C(C)C
CCC(C)O (stereo unspecified)
COc1cnccn1
O=C([O-])CCCCCCC(=O)[O-].[H+].[H+]
CCc1ncc(C)nc1CC
O=C([O-])CCCCCCCC(=O)[O-].[H+].[H+]
CCSSCC
CC=C(C)C=O
OCCCCCCCCCO
CCC=CCCC=CC=O
C1CCOC1
CCCCCCC(C=O)=Cc1ccccc1
OCCc1ccccc1
C=C(C)C1CCC(C)C(O)C1 (stereo unspecified)
C=CC(=C)CCC=C(C)CCC=C(C)C
Cc1c(C)c(C)c(C=O)c(C)c1C
CC=Cc1ccc(OC)cc1
CCCCCC(=Cc1ccccc1)C(OC)OC
CCc1occc(=O)c1O
CSSCc1ccco1
CCCCCCCCC=CC=O
CCCCCC=CCCC=O
COc1ccccc1
Cc1ccc2c(c1)OCC(=O)CO2
CC(=O)C=CC1=C(C)CCCC1(C)C
CCCCCC(C=O)=Cc1ccccc1
CCC(C)c1nccnc1OC (stereo unspecified)
CCCCCCC=CC=O
O=C(OCc1ccccc1)c1ccccc1O
CCCC=O
O=C(O)C1CCC1
CC(=O)C1(C)CC2=C(CCCC2(C)C)CC1C (stereo unspecified)
CCCCCOC(=O)CC
CCCCCCCCCCOC(C)=O
CNc1ccccc1C(=O)OC
CC=CC(=O)C1=C(C)CCCC1(C)C

molecular target: T2, UniProt Q8VGJ3; details: stereoisomer not certain
T2 sequence (whole entry): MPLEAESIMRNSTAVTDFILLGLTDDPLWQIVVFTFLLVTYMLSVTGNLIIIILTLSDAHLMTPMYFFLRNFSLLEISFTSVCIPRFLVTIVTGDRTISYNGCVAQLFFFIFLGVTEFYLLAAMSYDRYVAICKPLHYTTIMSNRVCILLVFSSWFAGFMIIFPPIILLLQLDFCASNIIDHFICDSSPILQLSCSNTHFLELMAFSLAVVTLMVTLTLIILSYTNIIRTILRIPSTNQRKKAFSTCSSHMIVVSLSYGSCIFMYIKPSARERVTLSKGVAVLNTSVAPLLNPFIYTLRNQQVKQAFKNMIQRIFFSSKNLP
Procedure, shortened: as §1

Odorant receptor agonist call, inactive:
CCCO
CC1CC=CCCCCCCCCCC(=O)C1 (stereo unspecified)
COc1nccnc1C(C)C
CCC(C)O (stereo unspecified)
COc1cnccn1
O=C([O-])CCCCCCC(=O)[O-].[H+].[H+]
CCc1ncc(C)nc1CC
O=C([O-])CCCCCCCC(=O)[O-].[H+].[H+]
CCSSCC
CC=C(C)C=O
OCCCCCCCCCO
CCC=CCCC=CC=O
C1CCOC1
CCCCCCC(C=O)=Cc1ccccc1
OCCc1ccccc1
C=C(C)C1CCC(C)C(O)C1 (stereo unspecified)
C=CC(=C)CCC=C(C)CCC=C(C)C
Cc1c(C)c(C)c(C=O)c(C)c1C
CC=Cc1ccc(OC)cc1
CCCCCC(=Cc1ccccc1)C(OC)OC
CCc1occc(=O)c1O
CSSCc1ccco1
CCCCCCCCC=CC=O
CCCCCC=CCCC=O
COc1ccccc1
Cc1ccc2c(c1)OCC(=O)CO2
CC(=O)C=CC1=C(C)CCCC1(C)C
CCCCCC(C=O)=Cc1ccccc1
CCC(C)c1nccnc1OC (stereo unspecified)
CCCCCCC=CC=O
O=C(OCc1ccccc1)c1ccccc1O
CCCC=O
O=C(O)C1CCC1
CC(=O)C1(C)CC2=C(CCCC2(C)C)CC1C (stereo unspecified)
CCCCCOC(=O)CC
CCCCCCCCCCOC(C)=O
CNc1ccccc1C(=O)OC
CC=CC(=O)C1=C(C)CCCC1(C)C

From the M2OR odorant receptor database
